The record followed here is ChEMBL document CHEMBL1135421, “2-(Anilinomethyl)imidazolines as alpha1 adrenergic receptor agonists: the discovery of alpha1a subtype selective 2'-alkylsulfonyl-substituted analogues” (J Med Chem, 2002).

Molecules are shown by their SMILES. Some results are limits rather than exact numbers.

The target of assay [1] is T1, Alpha-1D adrenergic receptor (Homo sapiens, UniProt P25100).
T1 sequence (P25100 whole entry): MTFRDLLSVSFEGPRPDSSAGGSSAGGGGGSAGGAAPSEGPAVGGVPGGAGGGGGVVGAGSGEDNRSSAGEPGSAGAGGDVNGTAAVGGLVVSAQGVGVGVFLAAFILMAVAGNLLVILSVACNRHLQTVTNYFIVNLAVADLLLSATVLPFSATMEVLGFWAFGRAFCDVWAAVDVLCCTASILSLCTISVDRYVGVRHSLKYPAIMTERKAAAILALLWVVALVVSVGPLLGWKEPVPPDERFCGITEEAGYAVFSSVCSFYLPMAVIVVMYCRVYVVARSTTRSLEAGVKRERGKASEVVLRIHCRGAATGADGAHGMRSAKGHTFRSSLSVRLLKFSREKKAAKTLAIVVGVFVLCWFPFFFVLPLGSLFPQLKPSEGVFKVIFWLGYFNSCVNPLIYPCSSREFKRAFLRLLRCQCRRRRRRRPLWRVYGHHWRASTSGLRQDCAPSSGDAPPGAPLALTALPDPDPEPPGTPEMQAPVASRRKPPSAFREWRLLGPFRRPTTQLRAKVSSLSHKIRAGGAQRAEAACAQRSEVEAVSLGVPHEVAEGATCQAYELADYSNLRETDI
The assay can be described thus: Agonist potency at Alpha-1D adrenergic receptor assayed in rat-1 fibroblasts expressing human alpha1d. The format is functional. The gist of the method: (§1)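 Human α1a, α1b or α1d receptors expressed in Rat-1 fibroblasts (DMEM, 10% heat-inactivated FBS, 0.6 mg/mL G418). Cells were plated at 6000/well and grown 48 h at 37 °C. They were loaded 2 h at 37 °C with Calcium Green (4 μM), pluronic acid 0.2% and probenecid 2.5 mM in HEPES buffer pH 7.4, then read by FLIPR at room temperature: 10 s baseline, 50 s after compound. 11-point curves were expressed as % of the 40 μM phenylephrine response; top concentration typically 5 μM.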

The target in assay [2] is T2, Alpha-1A adrenergic receptor (Homo sapiens, UniProt P35348).
T2 sequence (P35348 whole entry): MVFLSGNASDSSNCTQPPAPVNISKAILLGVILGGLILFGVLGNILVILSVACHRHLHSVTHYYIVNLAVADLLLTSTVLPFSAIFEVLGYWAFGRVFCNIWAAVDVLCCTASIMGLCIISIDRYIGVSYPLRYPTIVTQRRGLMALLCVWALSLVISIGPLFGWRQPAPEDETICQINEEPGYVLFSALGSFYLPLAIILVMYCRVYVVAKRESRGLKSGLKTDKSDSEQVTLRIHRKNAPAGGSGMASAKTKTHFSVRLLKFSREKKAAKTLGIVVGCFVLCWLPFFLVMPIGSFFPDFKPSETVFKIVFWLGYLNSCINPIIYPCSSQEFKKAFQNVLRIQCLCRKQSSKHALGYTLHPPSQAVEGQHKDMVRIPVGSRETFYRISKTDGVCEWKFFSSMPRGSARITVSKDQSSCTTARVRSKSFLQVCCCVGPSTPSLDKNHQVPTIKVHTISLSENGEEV
The assay can be described thus: Agonist potency at Alpha-1 adrenergic receptor assayed in rat-1 fibroblasts expressing human Alpha-1A. The format is functional. The method in brief:
as §1

The target of assay [3] is T3, Alpha-1B adrenergic receptor (Homo sapiens) (UniProt P35368).
T3 sequence (whole entry): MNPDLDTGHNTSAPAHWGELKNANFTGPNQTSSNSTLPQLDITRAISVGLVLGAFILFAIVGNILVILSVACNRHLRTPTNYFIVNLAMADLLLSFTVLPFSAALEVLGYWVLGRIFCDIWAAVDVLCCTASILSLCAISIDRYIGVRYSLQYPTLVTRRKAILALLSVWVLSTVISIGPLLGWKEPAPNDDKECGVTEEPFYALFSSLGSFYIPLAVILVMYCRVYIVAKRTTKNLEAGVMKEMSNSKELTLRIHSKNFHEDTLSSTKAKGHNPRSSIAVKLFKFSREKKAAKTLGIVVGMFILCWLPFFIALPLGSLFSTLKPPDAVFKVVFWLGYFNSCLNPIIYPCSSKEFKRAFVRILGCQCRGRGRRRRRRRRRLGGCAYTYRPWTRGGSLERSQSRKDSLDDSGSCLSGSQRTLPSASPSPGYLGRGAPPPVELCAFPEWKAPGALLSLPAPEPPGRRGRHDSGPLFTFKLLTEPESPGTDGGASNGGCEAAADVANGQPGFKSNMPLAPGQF
Kind of assay: Agonist potency at Alpha-1B adrenergic receptor assayed in rat-1 fibroblasts expressing human Alpha-1B adrenergic receptor. The format is functional. The method in brief: (§2)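 Rat-1 fibroblasts expressing human α1a/α1b/α1d, grown in DMEM with 10% heat-inactivated FBS and 0.6 mg/mL G418, plated 6000 cells/well and cultured 48 h at 37 °C. Loaded 2 h at 37 °C with Calcium Green (4 μM), 0.2% pluronic acid and 2.5 mM probenecid in HEPES buffer pH 7.4. FLIPR read at room temperature: 10 s baseline, then 50 s after compound. 11-point curves as % of 40 μM phenylephrine response, top concentration typically 5 μM.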

Assay [4] deals with T4, Alpha-2A adrenergic receptor (Homo sapiens, UniProt P08913).
T4 sequence (P08913 whole entry): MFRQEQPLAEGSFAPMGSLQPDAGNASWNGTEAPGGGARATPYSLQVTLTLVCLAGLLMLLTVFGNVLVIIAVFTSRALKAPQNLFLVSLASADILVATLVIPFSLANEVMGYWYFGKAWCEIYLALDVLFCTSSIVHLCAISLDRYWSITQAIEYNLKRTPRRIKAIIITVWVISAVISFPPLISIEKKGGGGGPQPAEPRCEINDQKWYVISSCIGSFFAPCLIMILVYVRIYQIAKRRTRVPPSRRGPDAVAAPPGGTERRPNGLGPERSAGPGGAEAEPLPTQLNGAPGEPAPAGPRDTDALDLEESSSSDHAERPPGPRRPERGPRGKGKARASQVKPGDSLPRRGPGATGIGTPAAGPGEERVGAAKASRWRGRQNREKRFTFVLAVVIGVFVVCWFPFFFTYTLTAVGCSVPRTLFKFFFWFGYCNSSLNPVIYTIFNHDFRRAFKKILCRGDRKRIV
The assay can be described thus: Affinity to human aAlpha-2A adrenergic receptor determined by radioligand binding techniques from chinese hamster ovary (CHO) cells. Type of assay: cell-based.

Assay [5] deals with T4, Alpha-2A adrenergic receptor. The assay can be described thus: Agonist potency at Alpha-2A adrenergic receptor assayed in CHO cells expressing human alpha 2a. Type of assay: functional, cell-based.
Assay [6] addresses T5, Alpha-1B adrenergic receptor (Homo sapiens, UniProt P35368).
T5 sequence (P35368 whole entry): T3 sequence (whole entry)
Kind of assay: Agonist potency at alpha-1b adrenoceptors assayed in rat-1 fibroblasts expressing human alpha-1b. The format is functional. The gist of the method: as §2

One may read the EC50 as the concentration giving half of the maximal effect. A lower EC50 goes with an effect from little substance. `C[S+]([O-])c1ccccc1NCC1=NCCN1` (stereo not drawn): the EC50 in assay [1] is > 100000 nM; in assay [2] it was 490 nM.

For orientation: Ki means the equilibrium dissociation constant of an inhibitor or competing ligand from its target. High values mean weaker binding, low ones tighter binding. Consider `CCCS(=O)(=O)c1ccccc1NCC1=NCCN1`, for which the pEC5 in assay [3] was < 4. Further, the Ki in assay [4] is > 7940 nM.

Regarding `CSc1ccccc1NCC1=NCCN1`, the EC50 was 39.8 nM in assay [5] and 2.19 nM in assay [6].

As to `CS(=O)(=O)c1ccccc1NCC1=NCCN1`, the EC50 in assay [1] was > 100000 nM; in assay [2] it was 56.2 nM.
